# Assay results as given in publication PMC9898158 (Structure (London, England : 1993), 2022).
# Structures can show the parent of a compound that is named as a salt. Where two headings read alike, the source gives them in different places.
# Columns and labels:
# MDA-MB-231 CLPP−/− cells = experiment: Growth inhibition profiling; format: cell-based, human; settings: read-out: IC50 (nM), MDA-MB-231 CLPP−/−
# [1] = test system: HEK293 T-REx CLPX−/− cells; experiment: Growth inhibition profiling; format: cell-based, human; settings: read-out: IC50 (nM), HEK293 T-REx CLPX−/−
# HEK293 T-REx WT cells = experiment: Growth inhibition profiling; format: cell-based, human; settings: read-out: IC50 (nM), HEK293 T-REx WT
# MDA-MB-231 CLPX−/− cells = experiment: Growth inhibition profiling; format: cell-based, human; settings: read-out: IC50 (nM), MDA-MB-231 CLPX−/−
# [2] = test system: TFAM and Grp75 levels in MDA-MB-231 CLPP−/− cells; experiment: Western blot of TFAM and Grp75, MDA-MB-231 CLPP−/−; format: cell-based, human; settings: 1 μM, 24 hours
# How it was run: (§1)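 MDA-MB-231 cells (WT or CLPP−/−) were grown in DMEM/F-12 with 10% FBS and 2 mM L-glutamine. They were treated for 24 hours with 1 μM test compound or 6 μM of a reference compound. Pellets were sonicated in Dulbecco's PBS and protein was equalized. TFAM and Grp75 were detected by SDS-PAGE, transfer to PVDF and western blotting, imaged by film.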
# [3] = test system: TFAM and Grp75 levels in MDA-MB-231 WT cells; experiment: Western blot of TFAM and Grp75, MDA-MB-231 WT; format: cell-based, human; settings: 1 μM, 24 hours
# How it was run: as §1
# MDA-MB-231 WT cells = experiment: Growth inhibition profiling; format: cell-based, human; settings: read-out: IC50 (nM), MDA-MB-231 WT
# human ClpP = human ClpP (Homo sapiens, UniProt Q16740); experiment: Casein-FITC degradation assay; format: biochemical; settings: for Casein-FITC degradation h (at 2.5 μM ClpP): Hill coefficient, 2.5 μM ClpP protomer
# [4] = test system: WT and CLPP−/− MDA-MB-231 cells; experiment: Apoptotic onset check; format: cell-based, human
# How it was run: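 WT and CLPP−/− MDA-MB-231 cells in DMEM/F-12 with 10% FBS and 2 mM L-glutamine were exposed to 1 μM test compound or DMSO for 24 hours. Morphology was checked by light microscopy and nuclei by DAPI fluorescence. Positive control was 2 μM doxorubicin or DMSO for 72 hours. Lysates were made by sonication in Dulbecco's PBS and protein-equalized, then run on SDS-PAGE, immunoblotted on PVDF and imaged on film.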
# [5] = test system: HEK293 T-REx CLPP−/− cells; experiment: Growth inhibition profiling; format: cell-based, human; settings: read-out: IC50 (nM), HEK293 T-REx CLPP−/−
# MDA-MB-468 = experiment: One-dose NCI-60 screen, MDA-MB-468; format: cell-based, human; settings: 10 μM, 48-hour exposure
# How it was run: (§2)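 Run by NCI DCTD. Cells were seeded at 5,000–40,000/well in RPMI 1640 with 5% FBS and 2 mM L-glutamine and grown 24 h at 37 °C, 5% CO2. Test compound was added at 10 μM final for 48 h, with a time-zero plate kept. Cells were fixed with cold TCA (10% final for adherent, 16% for non-adherent) and stained with 0.4% SRB. Growth was calculated from A515 at 0 and 48 h.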
# MDA-MB-231 = experiment: One-dose NCI-60 screen, MDA-MB-231; format: cell-based, human; settings: 10 μM, 48-hour exposure
# COLO205 = experiment: One-dose NCI-60 screen, COLO205; format: cell-based, human; settings: 10 μM, 48-hour exposure
# How it was run: as §2
# [6] = target: ClpP (substrate TFAM lacking the MTS) (Homo sapiens, UniProt Q16740); experiment: In vitro degradation assay using TFAM; format: biochemical; settings: 20 μM compound, 13.5 μM TFAM, 15.5 μM ClpP, 37 °C, 0-5 h
# [7] = Homo sapiens, HEK293-T-REx, 72 h
# Sequence of human ClpP (Q16740 57-277): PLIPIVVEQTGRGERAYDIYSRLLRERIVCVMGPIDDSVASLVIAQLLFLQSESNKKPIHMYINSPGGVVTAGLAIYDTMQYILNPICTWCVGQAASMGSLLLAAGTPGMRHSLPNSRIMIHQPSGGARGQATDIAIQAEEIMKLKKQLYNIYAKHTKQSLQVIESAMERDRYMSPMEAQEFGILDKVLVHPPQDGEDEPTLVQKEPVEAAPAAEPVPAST
# Sequence of ClpP (substrate TFAM lacking the MTS) (Q16740 57-277): as above
SMILES,"IC50 (MDA-MB-231 CLPP−/− cells; 72 hr, SRB assay) [nM]","IC50 ([1]; 72 hr, SRB assay) [nM]","IC50 (HEK293 T-REx WT cells; 72 hr, SRB assay) [nM]","IC50 (MDA-MB-231 CLPX−/− cells; 72 hr, SRB assay) [nM]","IC50 (MDA-MB-231 WT cells; 72 hr, SRB assay) [nM]",Casein-FITC degradation h (at 2.5 μM ClpP) (human ClpP),"IC50 ([5]; 72 hr, SRB assay) [nM]",lethality (MDA-MB-468) [%],"IC50 (MDA-MB-231 CLPP−/− cells; Homo sapiens, MDA-MB-231, 72 h) [nM]","IC50 [1, 7] [nM]",growth suppression (MDA-MB-231) [%],IC50 (HEK293 T-REx WT cells; [7]) [nM],"IC50 (MDA-MB-231 CLPX−/− cells; Homo sapiens, MDA-MB-231, 72 h) [nM]","IC50 (MDA-MB-231 WT cells; Homo sapiens, MDA-MB-231, 72 h) [nM]",Kd (human ClpP) [nM],"IC50 [5, 7] [nM]",other results
C#Cc1cccc(CN2CCC3=C(C2)C(=O)N(Cc2ccc(Cl)cc2)C2=NCCN23)c1 [TR-27],> 1000,57.7 ± 3.4,46.1 ± 1.3,98.9 ± 1.7,90.7 ± 1.7,8.1 ± 1.2,> 1000,–,–,–,–,–,–,–,–,–,"levels of TFAM and Grp75 [2]: unchanged; levels of TFAM and Grp75 [3]: reduced; ClpX level ([4]; 1 μM, 24 hours): reduced; signs of apoptosis (morphology, nuclear integrity, Mcl1, caspases 9, 3, 8) ([4]; 1 μM, 24 hours): absence of significant apoptosis"
"Cn1c2c(c(=O)n(Cc3ccc(Cl)cc3)c1=O)CN(Cc1cccc(C#N)c1)CC2 [TR-57, 3-((3-(4-chlorobenzyl)-1-methyl-2,4-dioxo-1,2,3,4,7,8-hexahydropyrido[4,3-d]pyrimidin-6(5H)-yl)methyl)benzonitrile]",–,–,–,–,–,9.4 ± 7.8,–,15,> 1000,11.8 ± 0.4,68,8.9 ± 0.2,19.9 ± 0.3,19.3 ± 0.2,15.5 ± 12,> 1000,lethality (COLO205): 41%
"N#Cc1cccc(CN2CCC3=C(C2)C(=O)N(Cc2ccc(Cl)cc2)C2=NCCN23)c1 [TR-65, 3-((4-(4-Chlorobenzyl)-5-oxo-1,2,4,5,8,9-hexahydroimidazo[1,2-a]pyrido[3,4-e]pyrimidin-7(6H)-yl)methyl)benzonitrile]",–,–,–,–,–,10.9 ± 2.5,–,–,> 1000,11 ± 0.2,–,9.8 ± 0.3,9.4 ± 0.2,9.4 ± 0.2,23.3 ± 9.1,> 1000,degradation of TFAM by compound-activated ClpP [6]: degradation of TFAM by TR-activated ClpP in a time-dependent manner
N#Cc1cccc(CN2CCc3ncn(Cc4ccc(Cl)cc4)c(=O)c3C2)c1 [TR-107],> 1000,27 ± 2,22.8 ± 0.7,27.4 ± 0.8,29.4 ± 0.2,5.5 ± 0.7,> 1000,22,–,–,73,–,–,–,–,–,–
"N#Cc1cccc(CN2CCc3ncn(Cc4ccc(Br)cc4)c(=O)c3C2)c1 [TR-133, 3-([3-[(4-bromophenyl)methyl]-4-oxo-3H,4H,5H,6H,7H,8H-pyrido[4,3-d]pyrimidin-6-yl]methyl)benzonitrile]",–,–,–,–,–,6.2 ± 1.3,–,–,> 1000,26 ± 2,–,20.7 ± 0.7,29.5 ± 0.7,27.8 ± 0.4,29.1 ± 7.8,> 1000,–
"COc1cccc2c1C(=O)c1c(O)c3c(c(O)c1C2=O)C[C@@](O)(C(=O)CO)C[C@@H]3O[C@H]1C[C@H](N)[C@H](O)[C@H](C)O1 [doxorubicin, doxorubicin hydrochloride, reference compound]",–,–,–,–,–,–,–,–,–,–,–,–,–,–,–,–,"caspase 9 cleavage ([4]; 2 μM, 72 hrs, positive control): clearly showed caspase 9 cleavage"
